ChEMBL document CHEMBL4513216, “Probing the Open Global Health Chemical Diversity Library for Multistage-Active Starting Points for Next-Generation Antimalarials” (ACS Infect Dis, 2020)

Test: Toxicity liver stage against HepG2, at 10uM
Assay type: cell-based
Set-up: test concentration 10 uM, cell line HepG2-A16-CD81EGFP
Details: human, HepG2-A16-CD81EGFP cells; read-out: INHIBITION
Summary of the method: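 Uninfected HepG2-A16-CD81EGFP cells, 3 × 10^3 per well, 1536-well, plated on prespotted compound at 10 μM final, parasite-free screening media added to match infected plates; puromycin 10 μM positive, DMSO 0.5% negative; run in parallel with 48 h PbLuc assay at 37 °C, 5% CO2; viability by CellTiter-Glo luminescence, normalized to controls.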

| SMILES | cytotoxicity at 10 µM [%] |
| --- | --- |
| O=C1NC2(CCc3ccccc31)CCN(C(=O)c1ccncc1)C2 (stereo unspecified) | 0.84 |
| COc1ncc(CN2CCC3(CCNC(=O)CC3)CC2)cn1 | -144 |
| CNC(=O)c1cc2c(nc1NCC1CC1)CCN(CC1CC1)CC2 | 0.864 |
| CN1CCCC1CNC(=O)CCCOc1ccc(I)cc1 (stereo unspecified) | -14 |
| COc1cc2nc3n(c(=O)c2cc1OC)CCN(C(=O)C1CCC1)CC3 | -8.8 |
| O=C(Nc1ccccc1)N1C[C@@H]2C[C@H](C(=O)N3CCCC3)[C@H](C1)O2 | -3.29 |
| CSCc1noc(CN2CCCCC2CCc2ccc(O)cc2)n1 (stereo unspecified) | -1.58 |
| CC(=O)N1CCC2(CC1)[C@@H]1CN(C(=O)N(C)C)C[C@@H]1C(=O)N2C | 2.38 |
| Cc1[nH]ncc1C(C)NCc1cccnc1 (stereo unspecified) | -0.98 |
| CC(=O)N1CC[C@@]2(C(=O)Nc3ccccc3)CCN(S(C)(=O)=O)CC[C@@H]12 | 2.96 |
| CCc1ncc2c(n1)CN(Cc1cc(C)on1)CC2 | -16.7 |
| CNC(=O)CCc1cc(C)nc(C2CCCN2)c1 (stereo unspecified) | -8.49 |
| CC(C)c1nccn1Cc1cc(C(=O)NCC(F)(F)F)n[nH]1 | 3.73 |
| Cc1cc(C)nc(C2CCCN2C(=O)c2cnco2)n1 (stereo unspecified) | -1.45 |
| Cc1cc(C)n(Cc2cccc(C(=O)N(CCC#N)CCC#N)c2)n1 | 13.1 |
| COCc1nc2cc(NCc3ccc(CO)o3)ccc2o1 | -16.2 |
| O=C(NC1CCCC1)c1nc(COc2ccc3c(c2)OCO3)no1 | 2.87 |
| O=S(=O)(Nc1cnc(N2CCOCC2)nc1)c1ccc(C(F)(F)F)cc1 | -2.73 |
| CN(C)C[C@H]1OC[C@@H]2CN(C(=O)NCc3cccnc3)CC[C@@H]21 | 3.86 |
| O=C1CC(c2ccc(F)cc2)Cc2[nH]c(=O)c(C(=O)O)cc21 (stereo unspecified) | -3.65 |
| O=C(NCc1ccc(F)cc1)C1CCCN(c2ccc3nncn3n2)C1 (stereo unspecified) | -4.46 |
| CCOC(=O)CNC(=O)NCc1cccn1Cc1ccc(F)cc1 | 11.6 |
| CN(Cc1cc(F)cc2cccnc12)CC1CCN(CCO)CC1 | 1.9 |

| SMILES | cytotoxicity at 10 µM [%] |
| --- | --- |
| COc1cccc(NC(=O)Nc2ccc3c(c2)CC(=O)N3)c1 | -2.35 |
| COc1ccnc(CN2CCC(O)(c3ccc(C)cn3)CC2)c1OC | -138 |
| CCc1nc(COc2ccc(OCc3cnn(C)c3)cc2)no1 | -14.9 |
| CC(=O)c1cccc(S(=O)(=O)NCc2cccnc2N(C)C)c1 | 4.24 |
| CCOCC1c2c(cnn2CC2CC2)CCN1Cc1nccs1 (stereo unspecified) | 85.9 |
| COc1ccc(CC(=O)N2CCCC2c2nc(C)c(C)c(O)n2)cc1 (stereo unspecified) | -17.7 |
| CNc1nc(C)c(C(=O)N2CCCCC2CCN2CCOCC2)s1 (stereo unspecified) | -2.06 |
| COCC(=O)N1C[C@H]2CNC[C@@]2(C(=O)NCc2snnc2C)C1 | 8.27 |
| CC(C)CN(C)Cc1c[nH]nc1-c1ccc(F)cc1F | 2.38 |
| O=C(NCCN1CCOCC1)c1ccn(-c2ccccc2F)n1 | 7.44 |
| CS(=O)(=O)CC(=O)N1C[C@H]2CCC[C@@]2(COc2ccccn2)C1 | -99.2 |
| CC(C)c1ccc(C(O)CN2CCN(Cc3nccn3C)CC2)cc1 (stereo unspecified) | -38.3 |
| CCN1C(=O)C(c2ccccc2)CC12CCN(S(C)(=O)=O)CC2 (stereo unspecified) | 3.2 |
| CCCN(CCC)c1ncc(S(=O)(=O)c2ccc(C)cc2)c(N)n1 | 3.19 |
| O=C(c1ccc2nccn2c1)N1CCC(CCn2cccn2)CC1 | -1.63 |
| O=C(Nc1c(F)cccc1Oc1ccccc1)C1CCS(=O)(=O)C1 (stereo unspecified) | 1.91 |
| OCC1CCCN1c1cc(NCCc2ccccn2)ncn1 (stereo unspecified) | -0.813 |
| CC(Nc1ccc(Br)cc1)c1nc(C2CC2)no1 (stereo unspecified) | 6.27 |
| CCN1CCC2(CN(C(=O)N(C)C)CC23CCN(CC2CC2)CC3)C1=O (stereo unspecified) | 0.199 |
| Cc1nccc(CN2Cc3nccn3CC2c2ccccc2)n1 (stereo unspecified) | 3.1 |
| COc1cc(C)c(NC(=O)CCn2cccc2)cc1OC | 1.61 |
| N#Cc1ccc(C(=O)N(C2CC2)C2CC(=O)NC2=O)cc1 (stereo unspecified) | -4.64 |
| c1cnnc(N2CCCC2CNCc2nc(C3CC3)no2)c1 (stereo unspecified) | -22.6 |

| SMILES | cytotoxicity at 10 µM [%] |
| --- | --- |
| CS(=O)(=O)N1CCN(c2ccnc(N3CCCC3)n2)CC1 | -1.26 |
| Cc1c(C(=O)N(C)CC(F)(F)F)nnn1-c1ccc(F)cc1 | 7.92 |
| COc1ccc(OC2CCN(C(=O)CCc3n[nH]c(C)n3)CC2)cc1 | 4.66 |
| Cc1ccc(NC2CCN(C(=O)c3cccc4[nH]ncc34)CC2)nn1 | -13.7 |
| CCCNC(=O)C(C)Oc1ccccc1 (stereo unspecified) | -6.68 |
| c1cnc(-c2nc(CN3CCCC(Cn4cncn4)C3)cs2)nc1 (stereo unspecified) | -7.91 |
| COCCN1CCC2(CC1)CN(C(=O)c1cccs1)CCO2 | -14.1 |
| CC(C1CCN(Cc2cccc(OC(F)F)c2)CC1)N1CCOCC1 (stereo unspecified) | -9.2 |
| O=C1CC(c2ccsc2)c2cnn(C3CCCC3)c2N1 (stereo unspecified) | -0.524 |
| COCC(NC1CCSCC1)c1ccnn1C (stereo unspecified) | 13.5 |
| CN1CCN(C[C@@H]2CN(C(=O)CC3CCCCC3)C[C@@H]2CO)CC1 | -8.76 |
| N#Cc1cccc(OCCN2CCn3c(nnc3C3CC3)C2)c1 | -7 |
| COC(=O)c1ccc(Cn2cnc(C#N)n2)cc1 | -4.74 |
| Cc1nn(C)c(C)c1NC(=O)CCn1ncc2ccccc21 | 10.8 |
| O=C(c1cscn1)N1CCCC(n2cncn2)C1 (stereo unspecified) | 0.301 |
| CN(C(=O)c1ccc(Cl)cn1)c1ccccc1S(C)(=O)=O | -7.17 |
| NC(=O)C1CCN(C(=O)c2ccn(-c3ccc(F)cc3)n2)C1 (stereo unspecified) | -6.02 |
| CS(=O)(=O)c1snnc1C1CCN(Cc2ccncc2)CC1 | 2.31 |
| Cc1ccc(Cl)c2c1C1(NC(=O)c3cccnc3N1)C(=O)N2 (stereo unspecified) | 11.9 |
| NC(=O)c1cccc(CN2CCOC(Cn3cccn3)C2)c1 (stereo unspecified) | -2.69 |
| CCc1noc(CN(C)Cc2ccc(N3CCCCC3)cc2)n1 | -5.88 |
| Cn1ccnc1CN1CCN(CC(O)c2ccc(F)c(F)c2)CC1 (stereo unspecified) | -12.9 |
| Cc1cnc(CNC(=O)[C@@H]2CC[C@@H]3[C@@H](CCN3Cc3ccco3)O2)cn1 | 0.296 |

| SMILES | cytotoxicity at 10 µM [%] |
| --- | --- |
| CSc1sc2c(O)cc(=O)[nH]c2c1C(N)=O | -2.1 |
| CCc1csc(NC(=O)Nc2c(C)n[nH]c2C)n1 | -3.41 |
| Cn1cc(NS(=O)(=O)c2ccc(F)c(F)c2)ccc1=O | -9.59 |
| c1ccc(CN2CCc3c(CNc4nccs4)n[nH]c3C2)nc1 | -7.04 |
| Cc1cc(C2CCCN(CCCS(C)(=O)=O)C2)n[nH]1 (stereo unspecified) | -13.2 |
| CC(=O)N1CCCN(C(=O)c2ccc(Cn3ccccc3=O)o2)CC1 | -1.4 |
| CN1CCN(C(=O)C[C@@H]2COC[C@H]3CN(c4ccncn4)C[C@@H]23)CC1 | -134 |
| Cc1nc(COc2nc(C(C)C)no2)cs1 | 11.5 |
| COc1ccc(OCC(=O)NS(=O)(=O)c2cc(C)ccc2C)cc1 | 7.19 |
| Cc1ccccc1C(CC(=O)NCC(N)=O)c1ccccc1 (stereo unspecified) | 5.17 |
| CCOc1ccccc1-n1c(C2CC2)n[nH]c1=O | 1.12 |
| O=C(c1cccc(Cl)c1)N1CC[C@H]2[C@H]1CCN2CC1CC1 | -75 |
| CN(C)c1cc2c(nn1)CCN(C(=O)Cc1noc3ccccc13)C2 | -10.7 |
| CCN1CCN(C(=O)NCc2ccccc2Cn2cncn2)CC1 | 0.663 |
| COc1ccc(S(=O)(=O)NCC(C)(O)c2cccs2)cc1Cl (stereo unspecified) | -11.5 |
| Cc1nn(-c2ccccc2)c2nc(C(C)(C)CN3CCN(C)CC3)[nH]c12 | -2.13 |
| Cc1ccccc1-n1cc(-c2ccnc(N[C@H](CO)C(C)C)n2)cn1 | 4.43 |
| Cc1ncsc1C(=O)Nc1cccc(OCC(F)F)n1 | -1.4 |
| CNc1cc(-c2nc(CCN3CCCC3=O)no2)ccn1 | 7.46 |
| O=C(c1cccs1)N1CCC(O)(CN2CCc3ccccc3C2)C1 (stereo unspecified) | 1.49 |
| Cc1nc(C2CCCCN2C(=O)c2ccccc2)ncc1C(=O)N(C)C (stereo unspecified) | 1.9 |
| Clc1ccc2nc(N3CCC(NCCCC4CCOC4)CC3)sc2c1 (stereo unspecified) | 4.1 |
| Cc1nn(C)cc1S(=O)(=O)NCC(C)Cn1cc(Cl)cn1 (stereo unspecified) | 0.197 |

| SMILES | cytotoxicity at 10 µM [%] |
| --- | --- |
| Cc1cc(CN(C)C(C(=O)O)c2ccc(C(C)(C)C)cc2)on1 (stereo unspecified) | -6.36 |
| CNc1cccc(C2CN(C(=O)c3c[nH]cn3)CCO2)n1 (stereo unspecified) | 6 |
| Cc1c(NC(=O)C(C)N(C)C)c(=O)n(-c2ccccc2)n1C (stereo unspecified) | 1.11 |
| O=C(CCCNc1ncccn1)N1CCCC(n2ccnc2)C1 (stereo unspecified) | -15.1 |
| CCc1ccsc1C(=O)N1CCN(CC(C)O)CC1 (stereo unspecified) | -33.1 |
| CC(NC1CCN(CC(=O)N(C)C)CC1)c1cnn(C(C)C)c1 (stereo unspecified) | -0.54 |
| CC(=O)N(Cc1noc(C2CC2)n1)C1CCN(Cc2ccncc2)C1 (stereo unspecified) | -13.8 |
| CCCSc1nc(N)c(NC(=O)c2ccc(OC)c(OC)c2)c(=O)[nH]1 | -8.7 |
| Cc1ccc(CC(=O)N2CCC(Nc3cccnn3)CC2)s1 | -7.01 |
| Cn1nc(C(=O)NC2(c3ccccc3)CCC2)ccc1=O | 1.42 |
| CCOC(=O)[C@@H]1[C@@H](O)C(=O)N(C)C12CCN(C(=O)c1ccco1)CC2 | -2.36 |
| CCC(=O)NCC(c1ccc(SC)cc1)N1CCc2sccc2C1 (stereo unspecified) | 4.05 |
| CCCn1nccc1NC(=O)CN1CCCC1c1c(C)nn(C)c1C (stereo unspecified) | -2.7 |
| CC1CCN(C(=O)[C@H]2C[C@@H]3CCN(CC4CCOCC4)C[C@H]3O2)CC1 | 5.35 |
| CC(=O)N1CCCN(C(=O)NCc2ccc(-c3ccn[nH]3)cc2)CC1 | 0.322 |
| Cc1cnn(C2CCCN(C(=O)c3cc(Cl)c4c(c3)OCO4)C2)c1 (stereo unspecified) | -5.25 |
| CCC(CO)N(Cc1ccco1)C(=O)c1ccccc1NC (stereo unspecified) | 2.1 |
| CCCOC(=O)C(C)Sc1nnnn1C1CCOCC1 (stereo unspecified) | 18.1 |
| COCCNC(=O)Cn1ccc2cccc(OC)c21 | -45.8 |
